Source: ChEMBL document CHEMBL1121893, “N-Aralkyl substitution of 2-amino-5,6- and -6,7-dihydroxy-1,2,3,4-tetrahydronaphthalenes. 1. Cardiac and pressor/depressor activities” (J Med Chem, 1981)
The source made the active and inactive calls. The calls are words filed in the database; no cut-off is given here.

Tests used:
[1] = Percentage increase in contractile force was determined by the effect of DMI (desmethylimipramine, 1 mg/kg, iv) at 50 ug/kg
[2] = species: Cavia porcellus; assay: (§1) Effective concentration for increasing potency force in guinea pig isolated left atria; assay type: functional
Procedure, shortened: (§2)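 Isolated guinea pig left and right atria, field stimulated with 5 ms pulses and allowed to stabilise 60 min with periodic washing. An isoproterenol cumulative concentration-response curve was run first, tissues washed, then a cumulative curve with the test compound. Force was read in both atria and rate in right atria. Intrinsic activity = maximal response ÷ isoproterenol maximum. EC20 was given where EC50 was not reached. Means ± SE.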

[3] = species: Canis familiaris; assay: Ionotropic selectivity expressed as change in heart rate for 100 percent increase in right ventricular contractile force in dogs; assay type: functional, Canis lupus familiaris
Procedure, shortened: (§3)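 Mongrel dogs of either sex, anesthetized with pentobarbital sodium (30 mg/kg iv) and ventilated. Femoral-artery blood pressure, heart rate and right ventricular contractile force were recorded, the force by strain gauge with the muscle stretched to 140% of in situ length. After 30 min equilibration, iv bolus doses in saline with 0.5 mg/mL bisulfite were doubled until contractile force rose 100%. Peak responses were taken.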

[4] = species: Cavia porcellus; assay: Compound was tested for or relative intrinsic activity in guinea pig isolated atrium left atria; assay type: functional, Cardiac atrium
Procedure, shortened: as §2

[5] = species: Canis familiaris; assay: Cardioselectivity expressed as change in blood pressure for 100% increase in right ventricular contractile force in dogs; assay type: functional, Canis lupus familiaris
Procedure, shortened: as §3

[6] = species: Canis familiaris; assay: Ionotropic selectivity expressed as change in heart rate for 50 percent increase in right ventricular contractile force in dogs; assay type: functional, Canis lupus familiaris
Procedure, shortened: (§4)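 Mongrel dogs of either sex, pentobarbital sodium anaesthesia (30 mg/kg iv, supplemented as needed), ventilated. Femoral arterial BP recorded, drugs given into a forelimb vein as iv boluses in saline with 0.5 mg/mL sodium bisulfite. Right ventricular CF measured by Walton-Brodie strain gauge. Peak response taken per dose, doses raised in 2-fold steps until CF rose 100%. HR and BP changes read at 50% and 100% CF increase. Means ± SEM.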

[7] = species: Cavia porcellus; assay: (§5) Effective concentration for increasing potency rate in guinea pig isolated right atria; assay type: functional
Procedure, shortened: as §2

[8] = species: Canis familiaris; assay: Inotropic potency expressed as 50 percent increase in right ventricular contractile force in dogs; assay type: functional, Canis lupus familiaris, Heart right ventricle
Procedure, shortened: as §4

[9] = species: Canis familiaris; assay: Cardioselectivity expressed as change in blood pressure for 50% increase in right ventricular contractile force in dogs; assay type: functional, Canis lupus familiaris
Procedure, shortened: as §4

[10] = species: Canis familiaris; assay: Inotropic potency expressed as 100 percent increase in right ventricular contractile force in dogs; assay type: functional, Canis lupus familiaris, Heart right ventricle
Procedure, shortened: as §3

[11] = species: Cavia porcellus; assay: Compound was tested for relative intrinsic activity in guinea pig isolated atrium right atria; assay type: functional, Cardiac atrium
Procedure, shortened: as §2

[12] = species: Cavia porcellus; assay: as §1; assay type: functional; remark: listed apart in the source
[13] = species: Cavia porcellus; assay: as §5; assay type: functional; remark: listed apart in the source
Procedure, shortened: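 Isolated atria were stabilized 60 min with periodic washing. A cumulative isoproterenol concentration-response curve was run, then washed out. A cumulative curve with the test compound followed. The EC50 was derived, or EC20 where 50% was not reached. Intrinsic activity is the maximal response relative to isoproterenol maximum.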

[14] = species: Cavia porcellus; assay: Effective concentration for increasing potency in guinea pig isolated right atria; assay type: functional
Procedure, shortened: as §2

[15] = species: Canis familiaris; assay: Inotropic potency expressed as 100 percent increase in right ventricular contractile force in dogs; CF(100) levels not obtained; CF(100) levels not obtained; assay type: functional, organism-based; conditions: Canis lupus familiaris; Heart right ventricle
Procedure, shortened: as §4

[16] = species: Canis familiaris; assay: Ionotropic selectivity expressed as change in heart rate for 100 percent increase in right ventricular contractile force in dogs; CF(100) levels not obtained; assay type: functional, organism-based; conditions: Canis lupus familiaris
Procedure, shortened: as §4

[17] = species: Canis familiaris; assay: Cardioselectivity expressed as change in blood pressure for 100% increase in right ventricular contractile force in dogs; CF(100) levels not obtained; assay type: functional, organism-based; conditions: Canis lupus familiaris
Procedure, shortened: as §4

[18] = species: Canis familiaris; assay: Cardioselectivity expressed as change in blood pressure for 100% increase in right ventricular contractile force in dogs; CF(100) level not obtained; assay type: functional, organism-based; conditions: Canis lupus familiaris
Procedure, shortened: as §4

[19] = species: Canis familiaris; assay: Inotropic potency expressed as 100 percent increase in right ventricular contractile force in dogs; CF(100) level not obtained; assay type: functional, organism-based; conditions: Canis lupus familiaris; Heart right ventricle
Procedure, shortened: as §4

[20] = species: Canis familiaris; assay: Ionotropic selectivity expressed as change in heart rate for 100 percent increase in right ventricular contractile force in dogs; CF(100) level not obtained; assay type: functional, organism-based; conditions: Canis lupus familiaris
Procedure, shortened: as §4

[21] = species: Canis familiaris; assay: Inotropic potency expressed as 100 percent increase in right ventricular contractile force in dogs; CF(100) levels not obtained; assay type: functional, organism-based; conditions: Canis lupus familiaris; Heart right ventricle
Procedure, shortened: as §4

NC1CCc2cc(O)c(O)cc2C1 (centres undefined)
Increase [1]: 5% | EC50 [2]: 2500 nM | HR [3]: 21 beats min-1 | RIA [4]: 1.06 | BP [5]: 61 mmHg | HR [6]: -12 beats min-1 | EC50 [7]: 33000 nM | Potency [8]: 173 nM/kg | BP [9]: 29 mmHg | Potency [10]: 457 nM/kg | RIA [11]: 0.61

Oc1cc2c(cc1O)CC(NC1CCc3cc(O)c(O)cc3C1)CC2 (centres undefined)
HR [3]: 62 beats min-1 | RIA [4]: 0.38 | EC20 [12]: 2400 nM | BP [5]: 84 mmHg | HR [6]: 31 beats min-1 | EC20 [13]: > 110000 nM | Potency [8]: 961 nM/kg | BP [9]: 78 mmHg | Potency [10]: 2650 nM/kg | RIA [11]: 0.08

CC(C)NCC(O)c1ccc(O)c(O)c1 (centres undefined) [ISOPROTERENOL]
EC50 [2]: 3.2 nM | HR [3]: 35 beats min-1 | RIA [4]: 1 | BP [5]: -27 mmHg | HR [6]: 13 beats min-1 | EC50 [7]: 6.2 nM | Potency [8]: 0.11 nM/kg | BP [9]: -17 mmHg | Potency [10]: 0.35 nM/kg | RIA [11]: 1

CC(Cc1ccc(O)c(O)c1)NC1CCc2c(ccc(O)c2O)C1 (centres undefined)
EC50 [2]: 250 nM | HR [3]: 40 beats min-1 | RIA [4]: 1.02 | BP [5]: -54 mmHg | HR [6]: 26 beats min-1 | EC50 [7]: 160 nM | Potency [8]: 7.2 nM/kg | BP [9]: -42 mmHg | Potency [10]: 20.1 nM/kg | RIA [11]: 0.87

CC(CCc1ccc(O)cc1)NCCc1ccc(O)c(O)c1 (centres undefined) [DOBUTAMINE]
EC50 [2]: 150 nM | HR [3]: 17 beats min-1 | RIA [4]: 1.12 | BP [5]: 4 mmHg | HR [6]: 3 beats min-1 | EC50 [7]: 470 nM | Potency [8]: 4.1 nM/kg | BP [9]: 3 mmHg | Potency [10]: 13.2 nM/kg | RIA [11]: 0.9

CC(CCc1ccc(O)cc1)NC1CCc2c(ccc(O)c2O)C1 (centres undefined)
EC50 [2]: 730 nM | HR [3]: 41 beats min-1 | RIA [4]: 1.11 | BP [5]: -61 mmHg | HR [6]: 20 beats min-1 | EC50 [7]: 1800 nM | Potency [8]: 27.7 nM/kg | BP [9]: -51 mmHg | Potency [10]: 196 nM/kg | RIA [11]: 0.78

CC(Cc1ccc(O)c(O)c1)NC1CCc2cc(O)c(O)cc2C1 (centres undefined)
EC50 [2]: 280 nM | HR [3]: 4 beats min-1 | RIA [4]: 0.95 | HR [6]: -5 beats min-1 | Potency [8]: 11.4 nM/kg | BP [9]: -39 mmHg | EC50 [14]: 2200 nM | Potency [10]: 27 nM/kg | RIA [11]: 0.69

NCCc1ccc(O)c(O)c1 [DOPAMINE]
EC50 [2]: 1700 nM | HR [3]: 12 beats min-1 | RIA [4]: 1.15 | BP [5]: -5 mmHg | HR [6]: 5 beats min-1 | EC50 [7]: 1500 nM | Potency [8]: 58.1 nM/kg | BP [9]: -15 mmHg | Potency [10]: 125 nM/kg | RIA [11]: 1

CC(CCc1ccc(O)c(O)c1)NC1CCc2cc(O)c(O)cc2C1 (centres undefined)
HR [3]: 45 beats min-1 | BP [5]: -11 mmHg | HR [6]: 20 beats min-1 | EC50 [7]: 1200 nM | Potency [8]: 24.6 nM/kg | BP [9]: -36 mmHg | Potency [10]: 109 nM/kg | RIA [11]: 0.35

NC1CCc2c(ccc(O)c2O)C1 (centres undefined)
Increase [1]: 18% | EC50 [2]: 4400 nM | Potency [15]: inactive | RIA [4]: 1.05 | HR [6]: 11 beats min-1 | EC50 [7]: 38000 nM | Potency [8]: 410 nM/kg | BP [9]: 41 mmHg | HR [16]: inactive | BP [17]: inactive | RIA [11]: 0.69

CC(CCc1ccc(O)cc1)NC1CCc2cc(O)c(O)cc2C1 (centres undefined)
HR [3]: 19 beats min-1 | RIA [4]: 0.38 | EC20 [12]: 2700 nM | BP [5]: 60 mmHg | HR [6]: -3 beats min-1 | Potency [8]: 140 nM/kg | BP [9]: 13 mmHg | EC20 [14]: > 110000 nM | Potency [10]: 410 nM/kg | RIA [11]: 0.15

Oc1ccc(CCNC2CCc3cc(O)c(O)cc3C2)cc1O (centres undefined)
EC50 [2]: 1500 nM | HR [3]: 30 beats min-1 | RIA [4]: 0.84 | BP [5]: 72 mmHg | HR [6]: 11 beats min-1 | Potency [8]: 85 nM/kg | BP [9]: 50 mmHg | EC50 [14]: 16000 nM | Potency [10]: 189 nM/kg | RIA [11]: 0.67

CC(C)NC1CCc2cc(O)c(O)cc2C1 (centres undefined)
BP [18]: CF(100) level not obtained | EC50 [2]: 49000 nM | RIA [4]: 0.78 | HR [6]: 9 beats min-1 | Potency [8]: 1560 nM/kg | BP [9]: 46 mmHg | EC20 [14]: 200000 nM | Potency [19]: CF(100) level not obtained | HR [20]: CF(100) level not obtained | RIA [11]: 0.24

CC(C)NC1CCc2c(ccc(O)c2O)C1 (centres undefined)
EC50 [2]: 21000 nM | Potency [21]: CF(100) levels not obtained | RIA [4]: 1.16 | HR [6]: 20 beats min-1 | EC50 [7]: 1700 nM | Potency [8]: 110 nM/kg | BP [9]: -66 mmHg | HR [16]: CF(100) levels not obtained | BP [17]: CF(100) levels not obtained | RIA [11]: 0.55
